Source: ChEMBL document CHEMBL1275313, “Synthesis and biological evaluation of novel 10-benzyl-substituted 4,5-dichloro-10H-anthracen-9-ones as inhibitors of keratinocyte hyperproliferation” (Eur J Med Chem, 2010)

Assays:
[1] = tested on: Radical scavenging activity; assay: Antioxidant activity assessed as DPPH free radical scavenging activity by spectrophotometry; type: functional
Outline: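 DPPH radical decrease read spectrophotometrically as absorbance at 520 nm. Percent interaction = (1 − test absorbance/control absorbance) × 100, with test means from N = 3 and control means from N = 8. EC50 is the concentration giving a 50% drop in DPPH absorbance, obtained by nonlinear regression. NDGA and α-tocopherol served as positive controls.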

[2] = tested on: HaCaT; assay: Cytotoxicity against human HaCaT cells assessed as LDH release at 2 uM after 4 hrs; type: cell-based
Outline: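 HaCaT cells were exposed to test compound for 4 h at 37 °C. Extracellular LDH activity was measured by the UV method with pyruvate and NADH and expressed in mU/mL. The vehicle control was 0.2% DMSO in culture medium, and Brij 35 with ultrasound was the positive control. N = 3, SD < 10%.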

[3] = tested on: HaCaT; assay: Antiproliferative activity against human HaCaT cells after 48 hrs by phase contrast microscopy; type: functional, cell-based
Outline: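 HaCaT human keratinocytes were grown in DMEM with 10% fetal calf serum, penicillin and streptomycin at 37 °C under 8% CO2. After 48 h of exposure, dispersed cells were counted by phase-contrast microscopy. Inhibition = (1 − test/control) × 100, with test N = 3 and control N = 6–8. Significance was tested by Student's t-test. IC50 was obtained by nonlinear regression.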

| SMILES | EC50 [1] | Activity [2] | IC50 [3] |
| --- | --- | --- | --- |
| O=C1c2cccc(Cl)c2C(Cc2ccc(OCc3ccccc3)cc2)c2c(Cl)cccc21 | > 50 µM | – | 36 µM |
| O=C1c2cccc(Cl)c2C(Cc2ccc(OCc3ccccc3)c(OCc3ccccc3)c2)c2c(Cl)cccc21 | > 50 µM | – | > 50 µM |
| COc1ccc(CC2c3c(Cl)cccc3C(=O)c3cccc(Cl)c32)cc1OCc1ccccc1 | > 50 µM | – | > 50 µM |
| O=C1c2cccc(Cl)c2C(Cc2cccc(O)c2)c2c(Cl)cccc21 | > 50 µM | – | 15 µM |
| O=C1c2cccc(Cl)c2C(Cc2ccc(O)cc2)c2c(Cl)cccc21 | > 50 µM | – | 19 µM |
| COc1ccc(CC2c3c(Cl)cccc3C(=O)c3cccc(Cl)c32)cc1O | > 50 µM | 69.5 mU/ml | 0.7 µM |
| O=C1c2cccc(Cl)c2C(c2ccccc2)c2c(Cl)cccc21 | > 50 µM | – | > 50 µM |
| Cc1ccc(C2c3c(Cl)cccc3C(=O)c3cccc(Cl)c32)cc1 | > 50 µM | – | > 50 µM |
| O=C1c2cccc(Cl)c2C(Cc2ccccc2)c2c(Cl)cccc21 | > 50 µM | 69.6 mU/ml | 4.3 µM |
| COc1ccc(OC)c(CC2c3c(Cl)cccc3C(=O)c3cccc(Cl)c32)c1 | > 50 µM | 60.6 mU/ml | 3.8 µM |
| COc1ccc(C2c3c(Cl)cccc3C(=O)c3cccc(Cl)c32)cc1 | > 50 µM | – | 20 µM |
| Cc1ccc(CC2c3c(Cl)cccc3C(=O)c3cccc(Cl)c32)cc1 | > 50 µM | – | 44 µM |
| O=C1c2cccc(Cl)c2C(Cc2ccc(C(F)(F)F)cc2)c2c(Cl)cccc21 | > 50 µM | – | 25 µM |

Further lines, with some results ahead:

| EC50 [1] | SMILES | Activity [2] | IC50 [3] |
| --- | --- | --- | --- |
| 29.5 µM | O=C1c2cccc(Cl)c2Cc2c(Cl)cccc21 | 64.4 mU/ml | – |
| > 50 µM | O=C1c2cccc(Cl)c2C(Cc2ccccc2Cl)c2c(Cl)cccc21 | – | 30 µM |
| > 50 µM | O=C1c2cccc(Cl)c2C(Cc2ccc(Cl)cc2)c2c(Cl)cccc21 | – | 36 µM |
| > 50 µM | COc1ccccc1CC1c2c(Cl)cccc2C(=O)c2cccc(Cl)c21 | – | > 50 µM |
| > 50 µM | COc1cccc(CC2c3c(Cl)cccc3C(=O)c3cccc(Cl)c32)c1 | 65 mU/ml | 2 µM |
| > 50 µM | COc1ccc(CC2c3c(Cl)cccc3C(=O)c3cccc(Cl)c32)cc1 | 57.6 mU/ml | 5 µM |
| > 50 µM | COc1ccc(CC2c3c(Cl)cccc3C(=O)c3cccc(Cl)c32)cc1OC | 68.4 mU/ml | 5 µM |
| > 50 µM | COc1cc(CC2c3c(Cl)cccc3C(=O)c3cccc(Cl)c32)cc(OC)c1 | – | 24 µM |
| > 50 µM | COc1cc(CC2c3c(Cl)cccc3C(=O)c3cccc(Cl)c32)cc(OC)c1OC | – | > 50 µM |
| > 50 µM | O=C1c2cccc(Cl)c2C(Cc2ccccc2[N+](=O)[O-])c2c(Cl)cccc21 | – | > 50 µM |
| > 50 µM | O=C1c2cccc(Cl)c2C(Cc2cccc([N+](=O)[O-])c2)c2c(Cl)cccc21 | 69.9 mU/ml | 5 µM |
| > 50 µM | O=C1c2cccc(Cl)c2C(Cc2ccc([N+](=O)[O-])cc2)c2c(Cl)cccc21 | – | > 50 µM |
| > 50 µM | O=C1c2cccc(Cl)c2C(Cc2ccc([N+](=O)[O-])cc2[N+](=O)[O-])c2c(Cl)cccc21 | – | 17 µM |
| > 50 µM | O=C1c2cccc(Cl)c2C(Cc2cccc(OCc3ccccc3)c2)c2c(Cl)cccc21 | – | 22 µM |
| 6.3 µM | O=C1c2cccc(Cl)c2C(Cc2ccc(O)c(O)c2)c2c(Cl)cccc21 | 76.6 mU/ml | 18 µM |
| 16.7 µM | O=C1c2c(O)cccc2Cc2cccc(O)c21 [ANTHRALIN] | 122.8 mU/ml | – |
